The assay is described as follows: Inhibition of Escherichia coli […] expressed in Escherichia coli TB1 using sodium pyruvate as substrate assessed as reduction of 2,6-DCPIP preincubated for 3 mins followed by ThDP addition. A digest of the protocol: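 MBP-fused E. coli PDHc-E1 from plasmid pMal-C2X in strain TB1 (LB with 2% glucose, ampicillin, 37 °C to A600 0.6–0.8; 0.5 mM IPTG, 7 h, 25 °C), MBP affinity-purified, Bradford-quantified. Reaction: 50 mM K3PO4 pH 7.2, 2.0 mM pyruvate, 0.8 mM 2,6-DCPIP, enzyme, inhibitor at varied concentrations; 3 min at 37 °C, then ThDP added; DCPIP reduction read at 600 nm.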

For orientation: IC50 means the concentration that gives 50% inhibition. Consider `Cc1ncc(Cn2nnc(C(=O)N/N=C/c3ccc(O)cc3)c2C)c(N)n1`, for which the half-inhibitory concentration (IC50) is 3.43 µM.

`Cc1ncc(Cn2nnc(C(=O)N/N=C/c3ccc(F)cc3)c2C)c(N)n1`: the IC50 was 8 µM. In the case of `Cc1ncc(Cn2nnc(C(=O)N/N=C/c3ccc([N+](=O)[O-])cc3)c2C)c(N)n1` it was 0.65 µM. For `Cc1ncc(Cn2nnc(C(=O)N/N=C/c3ccc4c(c3)OCO4)c2C)c(N)n1` the value was 14.5 µM; for `Cc1ncc(Cn2nnc(C(=O)N/N=C/c3ccc(C(F)(F)F)cc3)c2C)c(N)n1`, 1.92 µM; for `Cc1ncc(Cn2nnc(C(=O)N/N=C/c3ccccc3Br)c2C)c(N)n1`, 53.8 µM. Take `Cc1ncc(Cn2nnc(C(=O)N/N=C/c3ccccn3)c2C)c(N)n1`: the IC50 was 22.8 µM. Turning to `Cc1ncc(Cn2nnc(C(=O)N/N=C/c3ccccc3)c2C)c(N)n1`, the IC50 was found to be 110 µM. In the case of `Cc1ncc(Cn2nnc(C(=O)N/N=C/c3ccccc3O)c2C)c(N)n1` it was 11.6 µM; in that of `Cc1ncc(Cn2nnc(C(=O)N/N=C/c3cccc(O)c3)c2C)c(N)n1`, 23.4 µM.

Consider `Cc1ncc(Cn2nnc(C(=O)N/N=C/c3ccccc3Cl)c2C)c(N)n1`, for which the half-maximal inhibitory concentration (IC50) amounted to 13.6 µM. In the case of `Cc1ncc(Cn2nnc(C(=O)N/N=C/c3ccc(Cl)cc3)c2C)c(N)n1` it was 2.35 µM; in that of `Cc1ncc(Cn2nnc(C(=O)N/N=C/c3ccc(Br)cc3)c2C)c(N)n1`, 1.89 µM. Regarding `Cc1ncc(Cn2nnc(C(=O)N/N=C/c3ccc(Cl)c([N+](=O)[O-])c3)c2C)c(N)n1`, the half-maximal inhibitory concentration (IC50) worked out at 1.71 µM. On to `Cc1cccc(/C=N/NC(=O)c2nnn(Cc3cnc(C)nc3N)c2C)c1`, for which the concentration for half-maximal inhibition (IC50) stood at 20.9 µM. For `Cc1ccc(/C=N/NC(=O)c2nnn(Cc3cnc(C)nc3N)c2C)cc1` the value was 50.3 µM.

The record behind these values is ChEMBL document CHEMBL3102816, “Design, synthesis and molecular modeling of novel N-acylhydrazone derivatives as pyruvate dehydrogenase complex E1 inhibitors” (Bioorg Med Chem, 2014).
